Common to all, as to type: functional
The subject of experiment [1] is Curvularia lunata. Description: Antifungal activity against Curvularia lunata NCIM 716 at 200 ug/disk after 48 hrs by agar disc-diffusion method. The settings on record: NCIM 716, 48 h, read-out: DIZ. Summed up: (§1)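 Sterile 6 mm filter-paper discs are soaked in compound solution in DMSO and placed on nutrient agar plates already inoculated with each organism. Plates are incubated at 37 °C. The diameter of the growth-inhibition zone is read after 24 h for bacteria and after 48 h for fungi.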

Experiment [2] has as its system Bacillus subtilis. Description: Antibacterial activity against Bacillus subtilis NCIM 2063 after 24 hrs by microdilution susceptibility method. The settings on record: NCIM 2063, 24 h. Summed up:
(§2)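 This is a microdilution susceptibility test. Organism suspensions are inoculated into wells holding the dilution series, then incubated at 36 °C for 24 h (bacteria) or 48 h (fungi). MIC is the lowest concentration giving no turbidity, i.e. complete inhibition of visible growth.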
Background: Broth dilution looks for growth in wells or tubes with falling amounts of substance.

Experiment [3] deals with Aspergillus niger. Description: Antifungal activity against Aspergillus niger NCIM 596 at 100 ug/disk after 48 hrs by agar disc-diffusion method. To be noted: NCIM 596, 48 h, read-out: DIZ. In a few lines:
as §1
A general note: A growth-free zone around the sample is the usual read-out of agar diffusion tests.

The test system of experiment [4] is Fusarium solani. In words: Antifungal activity against Fusarium solani NCIM 1330 at 200 ug/disk after 48 hrs by agar disc-diffusion method. The settings on record: NCIM 1330, 48 h, read-out: DIZ. In a few lines:
as §1

For experiment [5], the system named is Klebsiella pneumoniae. Description: Antibacterial activity against Klebsiella pneumoniae NCIM 2957 after 24 hrs by microdilution susceptibility method. The settings on record: NCIM 2957, 24 h. In a few lines:
as §2

In experiment [6] the test system is Klebsiella pneumoniae. Description: Antibacterial activity against Klebsiella pneumoniae NCIM 2957 at 100 ug/disk after 24 hrs by agar disc-diffusion method. The settings on record: NCIM 2957, 24 h, read-out: DIZ. Summed up: as §1
Experiment [7] has as its system Aspergillus niger. In words: Antifungal activity against Aspergillus niger NCIM 596 at 200 ug/disk after 48 hrs by agar disc-diffusion method. The settings on record: NCIM 596, 48 h, read-out: DIZ. Summed up: as §1
The test system of experiment [8] is Aspergillus niger. Description: Antifungal activity against Aspergillus niger NCIM 596 after 48 hrs by microdilution susceptibility method. The settings on record: NCIM 596, 48 h. Summed up:
as §2

The test system of experiment [9] is Fusarium solani. In words: Antifungal activity against Fusarium solani NCIM 1330 after 48 hrs by microdilution susceptibility method. The settings on record: NCIM 1330, 48 h. In a few lines: as §2
The subject of experiment [10] is Bacillus subtilis. In words: Antibacterial activity against Bacillus subtilis NCIM 2063 at 200 ug/disk after 24 hrs by agar disc-diffusion method. The settings on record: NCIM 2063, 24 h, read-out: DIZ. Summed up: as §1
Experiment [11] relates to Proteus vulgaris. Description: Antibacterial activity against Proteus vulgaris NCIM 2027 after 24 hrs by microdilution susceptibility method. To be noted: NCIM 2027, 24 h. In a few lines: as §2
The subject of experiment [12] is Fusarium solani. Description: Antifungal activity against Fusarium solani NCIM 1330 at 100 ug/disk after 48 hrs by agar disc-diffusion method. The settings on record: NCIM 1330, 48 h, read-out: DIZ. Summed up:
as §1

Experiment [13] concerns Curvularia lunata. Description: Antifungal activity against Curvularia lunata NCIM 716 at 100 ug/disk after 48 hrs by agar disc-diffusion method. The settings on record: NCIM 716, 48 h, read-out: DIZ. Summed up:
as §1

The subject of experiment [14] is Staphylococcus aureus. Description: Antibacterial activity against Staphylococcus aureus NCIM 5021 at 200 ug/disk after 24 hrs by agar disc-diffusion method. To be noted: NCIM 5021, 24 h, read-out: DIZ. Summed up: as §1
Experiment [15] concerns Proteus vulgaris. Description: Antibacterial activity against Proteus vulgaris NCIM 2027 at 200 ug/disk after 24 hrs by agar disc-diffusion method. To be noted: NCIM 2027, 24 h, read-out: DIZ. Summed up:
as §1

In experiment [16] the test system is Curvularia lunata. Description: Antifungal activity against Curvularia lunata NCIM 716 after 48 hrs by microdilution susceptibility method. The settings on record: NCIM 716, 48 h. Summed up:
as §2

Experiment [17] has as its system Proteus vulgaris. Description: Antibacterial activity against Proteus vulgaris NCIM 2027 at 100 ug/disk after 24 hrs by agar disc-diffusion method. To be noted: NCIM 2027, 24 h, read-out: DIZ. In a few lines: as §1
Experiment [18] concerns Bacillus subtilis. Description: Antibacterial activity against Bacillus subtilis NCIM 2063 at 100 ug/disk after 24 hrs by agar disc-diffusion method. To be noted: NCIM 2063, 24 h, read-out: DIZ. In a few lines: as §1
Experiment [19] concerns Klebsiella pneumoniae. In words: Antibacterial activity against Klebsiella pneumoniae NCIM 2957 at 200 ug/disk after 24 hrs by agar disc-diffusion method. To be noted: NCIM 2957, 24 h, read-out: DIZ. Summed up: as §1
Experiment [20] has as its system Staphylococcus aureus. In words: Antibacterial activity against Staphylococcus aureus NCIM 5021 after 24 hrs by microdilution susceptibility method. The settings on record: NCIM 5021, 24 h. Summed up: as §2
Experiment [21] relates to Staphylococcus aureus. In words: Antibacterial activity against Staphylococcus aureus NCIM 5021 at 100 ug/disk after 24 hrs by agar disc-diffusion method. To be noted: NCIM 5021, 24 h, read-out: DIZ. Summed up: as §1

Converted amounts (≈) assume the structure as drawn.

As to `O=S(=O)(Cc1ccc(Cl)cc1)Cc1nnc(-c2ccccc2)s1`, the zone of inhibition at 200 µg/disc in the experiment on Curvularia lunata [1] stood at 25 mm; in the experiment on Fusarium solani [4] it was 27 mm; in the experiment with Aspergillus niger [7], 20 mm; with Bacillus subtilis [10], 28 mm; with Staphylococcus aureus [14], 30 mm; with Proteus vulgaris [15] it was 22 mm. In addition, the zone of inhibition at 200 µg/disc in the experiment on Klebsiella pneumoniae [19] worked out at 23 mm. Moreover, the MIC against Bacillus subtilis [2], in the experiment on Klebsiella pneumoniae [5], against Aspergillus niger [8], in the experiment with Fusarium solani [9], in the experiment on Proteus vulgaris [11] and in the experiment on Curvularia lunata [16] was 200 µg/mL (≈ 548 µM) each time. Besides, the MIC (in general, the lowest concentration found to suppress growth) in the experiment on Staphylococcus aureus [20] was 100 µg/mL (≈ 274 µM). The zone of inhibition at 100 µg/disc is 17 mm in the experiment with Aspergillus niger [3]; 19 mm in the experiment on Klebsiella pneumoniae [6]; 24 mm in the experiment on Fusarium solani [12]; 23 mm in the experiment on Curvularia lunata [13]; 17 mm in the experiment on Proteus vulgaris [17]; 24 mm in the experiment on Bacillus subtilis [18]. For the same compound, the zone of inhibition at 100 µg/disc with Staphylococcus aureus [21] worked out at 28 mm.
Take `Nn1c(CS(=O)(=O)Cc2ccc(Cl)cc2)nnc1-c1ccccc1`: the zone of inhibition at 200 µg/disc in the experiment with Curvularia lunata [1] turned out to be 27 mm; in the experiment with Fusarium solani [4], 26 mm; in the experiment on Aspergillus niger [7] it was 20 mm; with Bacillus subtilis [10], 33 mm; in the experiment on Staphylococcus aureus [14] it was 31 mm; in the experiment with Proteus vulgaris [15], 29 mm. The zone of inhibition at 200 µg/disc in the experiment with Klebsiella pneumoniae [19] stood at 29 mm. For the same compound, the MIC with Bacillus subtilis [2] came out at 100 µg/mL (≈ 276 µM); with Klebsiella pneumoniae [5], 200 µg/mL (≈ 551 µM); against Aspergillus niger [8] it was 200 µg/mL (≈ 551 µM); in the experiment with Fusarium solani [9], 100 µg/mL (≈ 276 µM); against Proteus vulgaris [11] it was 200 µg/mL (≈ 551 µM); in the experiment on Curvularia lunata [16], 200 µg/mL (≈ 551 µM). In the experiment on Staphylococcus aureus [20], 100 µg/mL (≈ 276 µM) was the least that counted as inhibitory (MIC). For the same compound, the zone of inhibition at 100 µg/disc is 18 mm with Aspergillus niger [3]; 27 mm with Klebsiella pneumoniae [6]; 24 mm in the experiment on Fusarium solani [12]; 24 mm in the experiment on Curvularia lunata [13]; 26 mm in the experiment with Proteus vulgaris [17]; 28 mm with Bacillus subtilis [18]. For the same compound, the zone of inhibition at 100 µg/disc in the experiment with Staphylococcus aureus [21] is 27 mm.
In the case of `Nn1c(CS(=O)(=O)Cc2ccccc2)nnc1-c1ccccc1Cl`, the zone of inhibition at 200 µg/disc in the experiment on Curvularia lunata [1] was 20 mm; with Fusarium solani [4], 23 mm; with Aspergillus niger [7], 21 mm; in the experiment with Bacillus subtilis [10], 34 mm; in the experiment with Staphylococcus aureus [14], 32 mm; in the experiment with Proteus vulgaris [15], 29 mm. Also, in the experiment on Klebsiella pneumoniae [19], the zone of inhibition at 200 µg/disc amounted to 28 mm. For the same compound, the MIC in the experiment with Bacillus subtilis [2] was determined as 200 µg/mL (≈ 551 µM); with Klebsiella pneumoniae [5] it was 200 µg/mL (≈ 551 µM); against Aspergillus niger [8], 100 µg/mL (≈ 276 µM); in the experiment on Fusarium solani [9], 100 µg/mL (≈ 276 µM); in the experiment on Proteus vulgaris [11], 200 µg/mL (≈ 551 µM); against Curvularia lunata [16], 100 µg/mL (≈ 276 µM). Moreover, the MIC against Staphylococcus aureus [20] amounted to 100 µg/mL (≈ 276 µM). Also, the zone of inhibition at 100 µg/disc worked out at 17 mm in the experiment with Aspergillus niger [3]; 24 mm in the experiment on Klebsiella pneumoniae [6]; 21 mm in the experiment with Fusarium solani [12]; 18 mm in the experiment with Curvularia lunata [13]; 26 mm in the experiment with Proteus vulgaris [17]; 30 mm in the experiment with Bacillus subtilis [18]. Besides, the zone of inhibition at 100 µg/disc in the experiment with Staphylococcus aureus [21] amounted to 29 mm.
As for `Nn1c(CS(=O)(=O)c2ccc(Cl)cc2)nnc1-c1ccccc1Cl`, the zone of inhibition at 200 µg/disc in the experiment with Curvularia lunata [1] came to 25 mm; in the experiment on Fusarium solani [4], 27 mm; in the experiment with Aspergillus niger [7] it was 24 mm; in the experiment on Bacillus subtilis [10] it was 18 mm; with Staphylococcus aureus [14], 23 mm; in the experiment with Proteus vulgaris [15], 20 mm. Further, the zone of inhibition at 200 µg/disc with Klebsiella pneumoniae [19] came out at 20 mm. Further, the minimal inhibitory concentration (MIC) in the experiment with Bacillus subtilis [2] worked out at 400 µg/mL (≈ 1040 µM); with Klebsiella pneumoniae [5], 400 µg/mL (≈ 1040 µM); in the experiment on Aspergillus niger [8], 400 µg/mL (≈ 1040 µM); against Fusarium solani [9] it was 200 µg/mL (≈ 522 µM); against Proteus vulgaris [11] it was 400 µg/mL (≈ 1040 µM); in the experiment with Curvularia lunata [16], 200 µg/mL (≈ 522 µM). In the experiment on Staphylococcus aureus [20], inhibition of growth (MIC) required 400 µg/mL (≈ 1040 µM). For the same compound, the zone of inhibition at 100 µg/disc in the experiment with Aspergillus niger [3] turned out to be 20 mm; in the experiment with Klebsiella pneumoniae [6], 18 mm; in the experiment with Fusarium solani [12], 24 mm; in the experiment with Curvularia lunata [13], 23 mm; in the experiment with Proteus vulgaris [17] it was 19 mm; in the experiment with Bacillus subtilis [18], 16 mm. Besides, the zone of inhibition at 100 µg/disc with Staphylococcus aureus [21] is 19 mm.
